In one data set the test system is SW48. As to the kind of experiment: Growth inhibition of human SW48 cells after 72 hrs. Format: functional. To be noted: SW48, 72 h.
The next data set deals with hERG (KCNH2) (Homo sapiens, UniProt Q12809). In words: Inhibition of human ERG at 30 uM.
The next data set relates to SK-CO-1. As to the kind of experiment: Growth inhibition of human SKCO1 cells after 72 hrs. To be noted: SK-CO-1, 72 h. Format: functional.
A further data set relates to RKO. In words: Growth inhibition of human RKO cells after 72 hrs. It counts as functional.
The next data set deals with HuP-T4. As to the kind of experiment: Growth inhibition of human HUPT4 cells after 72 hrs. It counts as functional. To be noted: HuP-T4, 72 h.
The nature of data set [1]: Elimination half life in CD-1 mouse plasma at 1 mg/kg, iv administered as bolus. To be noted: read-out: beta t1/2 (converted). Format: ADME, organism-based. Put shortly:
(§1)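 Female CD-1 mice (n = 3), single dosing: intravenous 1.0 mg/kg, or oral 3.0 mg/kg given as a suspension. Blood levels were followed over time to derive clearance, volume of distribution, elimination half-life, Cmax, Tmax, AUC0−∞, oral bioavailability and fraction absorbed.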

The subject of another data set is CWR22R. In words: Growth inhibition of human 22Rv1 cells after 72 hrs. To be noted: 22Rv1, 72 h. Format: functional.
The test system of the next data set is KG-1. As to the kind of experiment: Growth inhibition of human KG1 cells after 72 hrs. It counts as functional. To be noted: KG-1, 72 h.
A short description of data set [2]: Clearance in CD-1 mouse blood at 1 mg/kg, iv administered as bolus. Format: ADME, organism-based. To be noted: whole blood. Put shortly: as §1
The next data set deals with SW948. As to the kind of experiment: Growth inhibition of human SW948 cells after 72 hrs. Format: functional. To be noted: SW948, 72 h.
The next data set concerns ASPC1. In words: Growth inhibition of human AsPC1 cells after 72 hrs. To be noted: ASPC1, 72 h. It counts as functional.
Another data set addresses T1, Peregrin (Homo sapiens, UniProt P55201).
T1 sequence (P55201 whole entry): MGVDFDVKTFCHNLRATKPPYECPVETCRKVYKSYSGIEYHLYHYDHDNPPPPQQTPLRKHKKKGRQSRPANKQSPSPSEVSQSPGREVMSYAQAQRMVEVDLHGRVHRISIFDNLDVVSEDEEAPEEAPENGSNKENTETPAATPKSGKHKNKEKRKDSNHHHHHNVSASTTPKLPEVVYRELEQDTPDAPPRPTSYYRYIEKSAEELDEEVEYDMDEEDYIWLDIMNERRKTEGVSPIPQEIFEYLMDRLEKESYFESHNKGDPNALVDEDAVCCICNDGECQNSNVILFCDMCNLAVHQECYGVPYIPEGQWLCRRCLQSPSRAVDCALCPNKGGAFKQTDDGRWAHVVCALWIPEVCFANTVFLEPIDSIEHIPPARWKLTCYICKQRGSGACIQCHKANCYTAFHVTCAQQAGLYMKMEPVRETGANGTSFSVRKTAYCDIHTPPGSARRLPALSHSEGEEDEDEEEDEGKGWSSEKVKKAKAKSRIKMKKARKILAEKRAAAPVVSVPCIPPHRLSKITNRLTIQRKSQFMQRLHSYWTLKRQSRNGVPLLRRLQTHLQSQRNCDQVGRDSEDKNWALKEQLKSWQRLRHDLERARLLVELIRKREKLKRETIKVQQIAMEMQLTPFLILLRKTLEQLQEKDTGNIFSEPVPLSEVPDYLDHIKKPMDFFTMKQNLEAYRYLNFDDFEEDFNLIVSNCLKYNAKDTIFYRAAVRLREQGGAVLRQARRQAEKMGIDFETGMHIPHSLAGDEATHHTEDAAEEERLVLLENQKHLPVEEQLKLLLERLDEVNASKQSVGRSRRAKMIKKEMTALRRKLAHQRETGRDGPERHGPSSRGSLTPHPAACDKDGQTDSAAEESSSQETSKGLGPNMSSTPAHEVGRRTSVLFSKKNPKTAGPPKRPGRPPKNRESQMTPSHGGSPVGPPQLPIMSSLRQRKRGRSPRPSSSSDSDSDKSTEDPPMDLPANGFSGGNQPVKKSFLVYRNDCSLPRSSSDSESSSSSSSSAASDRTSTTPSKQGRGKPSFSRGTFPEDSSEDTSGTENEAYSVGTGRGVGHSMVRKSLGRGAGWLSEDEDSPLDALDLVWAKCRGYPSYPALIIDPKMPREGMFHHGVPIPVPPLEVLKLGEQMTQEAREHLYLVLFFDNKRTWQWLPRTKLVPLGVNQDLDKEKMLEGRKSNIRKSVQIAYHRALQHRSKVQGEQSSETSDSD
In words: Binding affinity to human BRPF1 by isothermal titration calorimetry. Summed up: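 Titration of compound into BRPF1 bromodomain; binding heats recorded per injection, normalized enthalpies fitted by nonlinear least squares to a single-binding-site model to give KD, ΔH and TΔS.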
For orientation: Isothermal titration calorimetry measures the heat released or taken up as one component is titrated into another.

A short description of data set [3]: Growth inhibition of human MOLP8 cells after 72 hrs. Format: functional. To be noted: MOLP-8, 72 h.
Data set [4] in a line: Tmax in CD-1 mouse blood at 3 mg/kg, po. It counts as ADME, organism-based. To be noted: whole blood. Summed up: as §1
Another data set deals with HCC1187. In words: Growth inhibition of human HCC1187 cells after 72 hrs. Format: functional. To be noted: HCC1187, 72 h.
Data set [5] can be described thus: Intrinsic clearance in mouse liver microsomes. To be noted: read-out: CLH. Format: ADME, microsome. Background: Liver microsomes are a subcellular fraction often used to study metabolism.
In a further data set the test system is NCI-H1437. As to the kind of experiment: Growth inhibition of human NCI-H1437 cells after 72 hrs. To be noted: NCI-H1437, 72 h. Format: functional.
In data set [6] the target is Transcription initiation factor TFIID subunit 1, TAF1 (Homo sapiens) (UniProt P21675). In words: Inhibition of human His tagged TAF1 incubated for 30 mins followed by addition of biotinylated peptide and further incubation for 30 mins measured by AlphaScreen assay.
Data set [7] has as its target Chromatin remodeling regulator CECR2 (Homo sapiens, UniProt Q9BXF3). In words: Inhibition of human CECR2 expressed in Escherichia coli BL21 after 1 hr by BROMOscan assay.
In data set [8] the target is SWI/SNF-related matrix-associated actin-dependent regulator of chromatin subfamily A member 2 (Homo sapiens, UniProt P51531). As to the kind of experiment: Inhibition of human SMARCA2A expressed in Escherichia coli BL21 after 1 hr by BROMOscan assay.
SWI/SNF-related matrix-associated actin-dependent regulator of chromatin subfamily A member 2, sequence (P51531 whole entry): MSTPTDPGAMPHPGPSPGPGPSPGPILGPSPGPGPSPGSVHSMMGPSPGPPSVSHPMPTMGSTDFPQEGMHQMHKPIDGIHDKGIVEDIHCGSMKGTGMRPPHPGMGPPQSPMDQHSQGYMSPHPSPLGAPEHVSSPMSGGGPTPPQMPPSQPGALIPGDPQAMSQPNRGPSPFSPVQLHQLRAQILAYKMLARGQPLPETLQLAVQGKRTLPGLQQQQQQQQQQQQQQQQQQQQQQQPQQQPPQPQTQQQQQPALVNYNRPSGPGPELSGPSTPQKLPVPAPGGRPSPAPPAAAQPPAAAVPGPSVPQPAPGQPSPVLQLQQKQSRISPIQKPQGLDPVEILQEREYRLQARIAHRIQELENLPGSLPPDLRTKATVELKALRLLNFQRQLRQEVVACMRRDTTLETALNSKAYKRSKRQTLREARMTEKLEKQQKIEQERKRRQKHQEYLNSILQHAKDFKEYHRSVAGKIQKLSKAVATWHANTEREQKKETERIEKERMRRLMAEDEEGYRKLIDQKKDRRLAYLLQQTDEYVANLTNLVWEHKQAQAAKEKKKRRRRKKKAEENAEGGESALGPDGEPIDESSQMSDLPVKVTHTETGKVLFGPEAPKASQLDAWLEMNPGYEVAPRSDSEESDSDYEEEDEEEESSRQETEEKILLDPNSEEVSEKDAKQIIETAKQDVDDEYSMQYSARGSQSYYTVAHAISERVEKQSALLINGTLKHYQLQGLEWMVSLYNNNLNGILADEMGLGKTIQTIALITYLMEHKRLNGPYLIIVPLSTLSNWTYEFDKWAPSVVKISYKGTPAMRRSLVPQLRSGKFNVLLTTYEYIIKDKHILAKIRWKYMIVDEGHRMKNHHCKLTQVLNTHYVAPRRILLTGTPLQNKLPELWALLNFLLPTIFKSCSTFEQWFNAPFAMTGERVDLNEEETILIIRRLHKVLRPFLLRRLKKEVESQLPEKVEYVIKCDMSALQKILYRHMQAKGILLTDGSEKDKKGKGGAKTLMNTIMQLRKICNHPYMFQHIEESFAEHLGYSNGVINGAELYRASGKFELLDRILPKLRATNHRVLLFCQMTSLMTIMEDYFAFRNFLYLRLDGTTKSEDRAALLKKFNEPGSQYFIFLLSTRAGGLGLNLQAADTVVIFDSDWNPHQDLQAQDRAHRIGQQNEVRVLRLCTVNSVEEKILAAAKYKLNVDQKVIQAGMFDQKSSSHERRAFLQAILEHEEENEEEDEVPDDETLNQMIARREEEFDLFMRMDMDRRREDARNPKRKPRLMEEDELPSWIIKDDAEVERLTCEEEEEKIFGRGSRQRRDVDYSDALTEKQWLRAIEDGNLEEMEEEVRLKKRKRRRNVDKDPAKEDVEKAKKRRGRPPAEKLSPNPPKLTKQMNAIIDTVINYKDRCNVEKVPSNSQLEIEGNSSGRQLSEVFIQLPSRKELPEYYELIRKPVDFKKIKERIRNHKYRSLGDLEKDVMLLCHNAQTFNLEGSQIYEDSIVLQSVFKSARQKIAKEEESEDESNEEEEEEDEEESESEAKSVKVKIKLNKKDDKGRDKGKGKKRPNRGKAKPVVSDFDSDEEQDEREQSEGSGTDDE

Transcription initiation factor TFIID subunit 1, TAF1 (Homo sapiens), sequence (P21675 whole entry, looked up): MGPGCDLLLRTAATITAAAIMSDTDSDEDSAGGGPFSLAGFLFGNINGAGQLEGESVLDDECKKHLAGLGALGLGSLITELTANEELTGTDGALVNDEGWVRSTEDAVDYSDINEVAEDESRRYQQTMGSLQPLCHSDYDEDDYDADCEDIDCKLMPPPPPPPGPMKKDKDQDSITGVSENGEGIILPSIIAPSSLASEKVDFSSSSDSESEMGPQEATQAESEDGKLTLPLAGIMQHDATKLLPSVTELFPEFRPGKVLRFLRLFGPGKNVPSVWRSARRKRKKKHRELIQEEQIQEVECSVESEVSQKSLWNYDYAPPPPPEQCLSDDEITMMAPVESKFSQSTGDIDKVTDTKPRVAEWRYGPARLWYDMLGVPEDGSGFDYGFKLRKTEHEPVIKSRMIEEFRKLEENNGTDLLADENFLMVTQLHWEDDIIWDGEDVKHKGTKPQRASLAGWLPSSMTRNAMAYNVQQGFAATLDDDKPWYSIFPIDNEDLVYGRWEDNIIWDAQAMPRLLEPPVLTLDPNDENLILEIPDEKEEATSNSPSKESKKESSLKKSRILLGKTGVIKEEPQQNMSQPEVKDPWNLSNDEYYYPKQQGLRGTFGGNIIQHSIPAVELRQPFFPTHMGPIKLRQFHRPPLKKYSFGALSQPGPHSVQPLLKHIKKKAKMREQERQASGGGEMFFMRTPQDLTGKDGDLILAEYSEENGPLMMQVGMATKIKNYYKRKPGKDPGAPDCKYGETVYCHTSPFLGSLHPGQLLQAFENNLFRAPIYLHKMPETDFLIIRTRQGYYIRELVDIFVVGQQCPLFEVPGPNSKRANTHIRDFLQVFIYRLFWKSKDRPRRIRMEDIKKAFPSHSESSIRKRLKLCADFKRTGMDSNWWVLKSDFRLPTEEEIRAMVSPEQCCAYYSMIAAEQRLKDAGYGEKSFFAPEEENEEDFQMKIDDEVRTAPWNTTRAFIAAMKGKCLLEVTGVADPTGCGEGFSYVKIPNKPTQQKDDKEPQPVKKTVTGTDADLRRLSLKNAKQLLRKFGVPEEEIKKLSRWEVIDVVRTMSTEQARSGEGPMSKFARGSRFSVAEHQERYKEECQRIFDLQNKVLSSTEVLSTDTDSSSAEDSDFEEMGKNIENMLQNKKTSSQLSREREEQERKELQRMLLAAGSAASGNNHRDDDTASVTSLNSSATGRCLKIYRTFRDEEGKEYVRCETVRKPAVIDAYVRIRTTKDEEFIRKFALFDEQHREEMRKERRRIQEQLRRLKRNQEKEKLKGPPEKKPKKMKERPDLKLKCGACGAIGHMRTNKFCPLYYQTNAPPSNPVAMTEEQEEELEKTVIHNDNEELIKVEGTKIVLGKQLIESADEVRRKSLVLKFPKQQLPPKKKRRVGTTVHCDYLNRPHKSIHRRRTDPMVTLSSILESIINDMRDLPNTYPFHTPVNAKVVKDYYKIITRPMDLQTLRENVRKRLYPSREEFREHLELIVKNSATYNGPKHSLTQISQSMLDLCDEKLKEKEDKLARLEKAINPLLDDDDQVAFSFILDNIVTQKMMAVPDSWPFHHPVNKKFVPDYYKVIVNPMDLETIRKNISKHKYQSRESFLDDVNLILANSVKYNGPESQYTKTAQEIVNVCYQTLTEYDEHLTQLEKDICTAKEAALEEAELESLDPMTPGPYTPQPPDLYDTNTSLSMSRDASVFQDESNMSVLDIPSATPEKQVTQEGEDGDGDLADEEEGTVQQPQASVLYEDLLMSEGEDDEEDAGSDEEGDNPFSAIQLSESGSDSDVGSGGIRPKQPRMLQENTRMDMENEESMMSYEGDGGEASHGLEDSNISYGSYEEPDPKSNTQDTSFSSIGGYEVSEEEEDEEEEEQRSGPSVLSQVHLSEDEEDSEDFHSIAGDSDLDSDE
hERG (KCNH2), sequence (Q12809 whole entry): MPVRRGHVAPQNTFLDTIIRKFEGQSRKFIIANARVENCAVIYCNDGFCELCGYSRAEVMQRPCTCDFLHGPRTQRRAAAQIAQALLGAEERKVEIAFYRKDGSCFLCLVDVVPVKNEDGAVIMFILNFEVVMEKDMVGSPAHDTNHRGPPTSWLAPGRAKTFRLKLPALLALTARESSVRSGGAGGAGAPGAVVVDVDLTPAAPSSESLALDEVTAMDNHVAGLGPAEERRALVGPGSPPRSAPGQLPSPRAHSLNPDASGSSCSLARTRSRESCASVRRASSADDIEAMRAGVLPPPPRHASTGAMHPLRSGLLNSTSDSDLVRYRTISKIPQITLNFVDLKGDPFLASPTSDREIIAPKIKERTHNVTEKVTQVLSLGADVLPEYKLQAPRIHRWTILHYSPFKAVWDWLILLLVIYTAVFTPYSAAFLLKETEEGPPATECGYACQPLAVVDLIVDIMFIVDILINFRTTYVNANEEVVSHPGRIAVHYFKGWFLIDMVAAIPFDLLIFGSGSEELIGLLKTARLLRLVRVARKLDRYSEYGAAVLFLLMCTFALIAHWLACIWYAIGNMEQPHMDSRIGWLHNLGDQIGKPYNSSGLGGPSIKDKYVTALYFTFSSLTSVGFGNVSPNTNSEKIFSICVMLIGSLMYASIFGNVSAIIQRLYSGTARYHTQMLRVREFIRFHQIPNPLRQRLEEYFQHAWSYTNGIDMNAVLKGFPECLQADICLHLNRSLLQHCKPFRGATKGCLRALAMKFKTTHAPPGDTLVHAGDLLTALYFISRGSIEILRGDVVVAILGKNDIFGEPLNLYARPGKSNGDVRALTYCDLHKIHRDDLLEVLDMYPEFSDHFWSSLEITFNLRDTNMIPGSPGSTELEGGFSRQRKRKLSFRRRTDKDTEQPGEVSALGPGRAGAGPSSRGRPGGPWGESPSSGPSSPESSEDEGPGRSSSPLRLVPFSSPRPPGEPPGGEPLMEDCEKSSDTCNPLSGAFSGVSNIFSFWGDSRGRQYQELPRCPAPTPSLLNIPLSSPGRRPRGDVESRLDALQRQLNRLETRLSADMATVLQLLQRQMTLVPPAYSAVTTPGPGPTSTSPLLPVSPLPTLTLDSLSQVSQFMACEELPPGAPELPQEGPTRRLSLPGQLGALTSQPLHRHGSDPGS

For `Cc1cc2cc(NS(=O)(=O)c3ccc(C#N)cc3)ccc2n(C)c1=O`, the GI50 with SW48 was 1 to 10 µM; in the data set on SK-CO-1 it was 1 to 10 µM; in the data set on RKO, 1 to 10 µM; in the data set on HuP-T4, 1 to 10 µM; with CWR22R it was 1 to 10 µM; with KG-1, 7 µM. Besides, the GI50 (in the data set on SW948; with ASPC1; in [3]; in the data set on HCC1187; in the data set on NCI-H1437) was 1 to 10 µM in each case. At hERG (KCNH2), at 30 µM the inhibition was 45.6%. Also, in data set [1], the half-life was 2 h. Besides, in data set [2], the clearance turned out to be 4 mL/min/kg. Besides, the dissociation constant (Kd) at Peregrin was 0.04 µM. In [4], the Tmax came to 1 h. In data set [5], the microsomal CLint is 14 µL/min/mg.
Regarding `CCc1cc2cc(NS(=O)(=O)c3ccc(C#N)cc3)ccc2n(CC)c1=O`, the results for the IC50 in [6], in data set [7] and in data set [8] were above 20 µM, above 100 µM and 77 µM, respectively.

Broadly, the GI50 is the concentration that inhibits growth by half. Lower therefore signals greater sensitivity of the cells. Broadly, the inhibition is the share of the control response that was lost under treatment. Read a high inhibition as a response far below the control. As a reminder, the clearance is the volume of plasma or blood freed of the substance per unit of time. Lower therefore signals inefficient removal. In general, Kd refers to the equilibrium constant for the complex coming apart. By Tmax is commonly meant the time at which the peak concentration occurs. In general, IC50 refers to the concentration at which inhibition is half-maximal. Low readings indicate greater potency, high ones weaker potency.

For the origin of these results see ChEMBL document CHEMBL4052588, “Design of a Biased Potent Small Molecule Inhibitor of the Bromodomain and PHD Finger-Containing (BRPF) Proteins Suitable for Cellular and in Vivo Studies” (J Med Chem, 2017).
